CDK5 p35 inh: blocks human CDK5/p35 kinase activity; Q00535+Q15078; Recombinant CDK5/p35, ADP-Glo luminescence, 60 min; inhibition, % at 10 µM; actives 0.01% (n = 330,000);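 active = highest replicate inhibition of at least 50% and at least 75% of replicates reaching 50%; inconclusive = only one of the two criteria met; inactive = both criteria failed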;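 also: plate controls were DMSO neutral control for no effect and GW8510 at 10 µM for full effect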
Target sequence (Q00535 whole entry, looked up): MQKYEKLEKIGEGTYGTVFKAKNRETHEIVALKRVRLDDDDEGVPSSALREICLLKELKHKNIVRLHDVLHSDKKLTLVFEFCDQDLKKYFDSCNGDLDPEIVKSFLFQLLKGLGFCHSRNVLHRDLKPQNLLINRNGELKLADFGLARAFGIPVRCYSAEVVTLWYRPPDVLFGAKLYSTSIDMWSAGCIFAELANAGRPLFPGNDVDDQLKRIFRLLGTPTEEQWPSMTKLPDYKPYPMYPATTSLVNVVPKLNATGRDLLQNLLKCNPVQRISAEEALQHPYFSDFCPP
Target sequence (Q15078 whole entry, looked up): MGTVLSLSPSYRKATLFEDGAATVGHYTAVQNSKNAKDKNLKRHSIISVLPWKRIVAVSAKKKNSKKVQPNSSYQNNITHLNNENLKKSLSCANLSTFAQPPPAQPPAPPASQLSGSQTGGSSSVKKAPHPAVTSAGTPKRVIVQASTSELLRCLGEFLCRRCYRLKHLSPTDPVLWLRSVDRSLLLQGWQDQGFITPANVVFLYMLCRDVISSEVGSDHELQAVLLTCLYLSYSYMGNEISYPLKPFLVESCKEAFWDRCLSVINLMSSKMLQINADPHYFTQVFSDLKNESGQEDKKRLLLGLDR
GSK3A inh: human GSK-3 alpha kinase inhibition; P49840; ADP-Glo luminescence, 60 min; inhibition, % at 10 µM; actives 0.1% (n = 320,000); AID 2650;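 active = more than half of replicates show inhibition above 20%; inconclusive = some but at most half of replicates above 20% inhibition; inactive = no replicate shows inhibition above 20%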;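 also: GST-tagged GSK-3 alpha with peptide substrate and 25 µM ATP; 0% = DMSO neutral wells and 100% = GW8510 positive control wells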
STK33 inh: human STK33 kinase inhibition; purified STK33, MBP phosphorylation, ADP-Glo luminescence; inhibition, % at 10 µM; actives 0.073% (n = 320,000); AID 2661;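 active = inhibition at or above 25%, using the most active replicate where run in duplicate; inactive = inhibition below 25%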
GSIS activator: GLuc luminescence reporter in INS-1E cells, primary screen for activators of glucose-dependent secretion of insulin; actives 0.61% (n = 370,000); INS-1E GLuc reporter insulin secretion, 2-3 h; AID 743287; activation, % at 16.6 µM;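 active = lowest replicate activation of at least 40%, so every replicate reaches that level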;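 also: 0% = median of neutral control wells and 100% = median of IBMX positive control wells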
Env fusion inh: blocks HIV Env-driven cell-cell fusion; HeLa-JRFL Env/CEM21 cell fusion, luciferase; inhibition, % at 12.3 µM; actives 1.1% (n = 360,000); AID 651610;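 active = mean replicate inhibition score of at least 50 and every replicate individually at or above 50; inconclusive = only one of the two criteria met; inactive = mean below 50 and not all replicates reaching 50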;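 also: 0% = plate neutral controls and 100% = maraviroc near 300 nM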
GSK3B inh: human GSK3beta kinase inhibition; P49841; GST-GSK3beta kinase, ADP-Glo luminescence, 60 min; hits give low values; activity score (negative = inhibition), % at 10 µM; actives 0.038% (n = 300,000); AID 2097;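 active = more than half of replicate wells score below -50%, meaning over 50% inhibition versus plate controls; inconclusive = some replicates but at most half score below -50%; inactive = no replicate scores below -50%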;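 also: 0% = median DMSO wells and -100% = median GW8510 positive control wells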
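Test system: GST-tagged human GSK3beta kinase, cell-free; evaluation: activity score scaled between in-plate DMSO and GW8510 controls; measured by: ADP-Glo luminescence; incubation: 60 min reaction, RT; benchmarks: DMSO and 20 µM GW8510; reagent: peptide substrate plus 25 µM ATP (final); medium: Tris/MgCl2 kinase buffer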
Numbers without * were called inactive; ? = inconclusive; . = no result given; + = active, no number; [ ] = remark or other dose. Most compounds without a hit are left out; they make up all but 1.4% or so of the library.

SMILES	CDK5 p35 inh	GSK3A inh	STK33 inh	GSIS activator	Env fusion inh	GSK3B inh
CC1(C)CC(=O)C(C=NC2CC(C)(C)NC(C)(C)C2)=C(O)C1	-0.1	-0.2	-3.1	44.1*	.	-2.2
O=C(O)Cc1ccc(NS(=O)(=O)c2ccc3c(c2)OCCO3)cc1	.	.	.	129.6*	9.7	.
Nc1cc2c(cc1Br)[nH]c(=O)c1ccccc12	1.3	.	.	.	82.9*	.
CCOc1ccc(NCc2nnc(SCc3ccccc3Cl)n2-c2ccccc2)cc1	2.2	-1.4	-0.3	.	82.1*	-3.0
COc1cc(OC)cc(-c2cc(N)n(S(=O)(=O)c3cccc4nsnc34)n2)c1	-2.2	1.8	8.2	2.8	5.6	-0.2
CCOC(=O)N(C)c1c(CC)nc2c(OCc3ccc(C(F)(F)F)cc3)cccn12	.	.	.	8.6	25.7	.
O=C(CCCc1ccccc1)NC1CC1	-0.3	-1.5	-1.6	5.0	-18.9	2.4
CN(C)C(=O)c1cccc(-c2ccc3c(c2)[C@@H]2[C@@H](CCN2C(=O)C2CC2)[C@@H](CO)N3)c1	.	.	.	-4.1	.	.
COc1cc(OC)cc(-c2cc3nc(C)c(CCC(=O)O)c(C)n3n2)c1	0.6	3.6	-0.3	.	72.8*	.
O=C(C[C@H]1C=C[C@@H](NC(=O)CCN2CCCCC2)[C@@H](CO)O1)Nc1ccc(-c2ccccc2)cc1	.	.	.	-15.6	-9.4[16.7 µM]	.
Cc1nc(Nc2ccc(O)cc2)c2c3c(sc2n1)CCCC3	0.0	.	0.4	3.1	11.7	-1.4
Cc1[nH]nc2c1C(c1ccc(O)cc1)C1=C(CC(C)(C)CC1=O)N2 (configuration not stated)	4.6	86.4*	0.4	48.0	-22.7	-73.7*
COc1ccc(NC(=O)N(C)C[C@H]2OCCCC[C@H](C)Oc3ccc(NC(=O)CCCN(C)C)cc3C(=O)N([C@H](C)CO)C[C@@H]2C)cc1	.	.	.	4.2	-6.7[16.7 µM]	.
COc1cc2ccc(CC(=O)O)cc2cc1OC	.	.	.	77.2*	-32.1	.
Cc1noc(C)c1S(=O)(=O)N(C)C[C@@H]1Oc2ccc(NC(=O)Nc3cccc4ccccc34)cc2CC(=O)N([C@@H](C)CO)C[C@@H]1C	.	.	.	-3.0	59.3*[16.7 µM]	.
O=C(NC1CCCCC1)C(c1ccc(F)cc1)N(Cc1ccco1)C(=O)c1csnn1 (configuration not stated)	4.5	-3.2	-0.9	-2.5	63.2*	0.7
COc1ccc(-c2cn(-c3ccc(C)c(Cl)c3)c(=S)[nH]2)cc1OC	0.1	-2.0	-0.5	-49.1	9.2	-0.4
COc1ccc(C)cc1NC(=O)CCNS(=O)(=O)c1ccc2c(c1)CC(C)N2C(C)=O (configuration not stated)	1.7	-2.1	-0.8	-1.1	79.0*	1.4
COc1cc2c(cc1OC)-c1nc3ccccc3c(=O)n1C(C)(C)C2	0.6	0.5	0.4	.	3.1	-2.9
C[C@@H]1CN([C@H](C)CO)C(=O)c2cccc(NS(=O)(=O)c3cccs3)c2O[C@@H]1CN(C)Cc1ccc(C(=O)O)cc1	.	.	.	17.4	.	.
O=C(C[C@H]1CC[C@@H]2[C@H](COC[C@@H](O)CN2Cc2nccs2)O1)NCc1ccc(Cl)cc1	.	.	.	2.8	.	.
CCC(Sc1nc(C)cc(C)n1)C(=O)Nc1nccs1 (configuration not stated)	0.6	-4.5	-1.4	55.0*	0.7	-0.6
O=C(O)c1ccc(N=Nc2c(O)[nH]c3ccc(Br)cc23)cc1	-3.8	64.3*	0.5	15.2	-26.5	2.0
COc1ccc(S(=O)(=O)N(C)C[C@@H]2Oc3ccc(N(C)C)cc3C(=O)N([C@H](C)CO)C[C@@H]2C)cc1	.	.	.	2.3	58.7*[16.7 µM]	.
COc1ccc(CCC(C)NCCc2ccc(Cl)cc2Cl)cc1 (configuration not stated)	0.8	-2.6	-0.4	-9.6	55.4*	-2.0
SMILES	CDK5 p35 inh	GSK3A inh	STK33 inh	GSIS activator	Env fusion inh	GSK3B inh
C/C=C/c1ccc2c(c1)O[C@@H](CN(C)S(=O)(=O)c1ccc(C)cc1)[C@@H](C)CN([C@H](C)CO)S2(=O)=O	.	.	.	-22.7	45.0[16.7 µM]	.
CC(=O)Nc1nc(C)nc(-c2ccccc2OC(C)=O)n1	2.7	0.7	0.7	44.8*	.	0.3
O=S(=O)(c1ccc(=S)[nH]c1)N1CCCCCC1	2.3	0.0	-0.4	42.1*	-10.1	.
COC(=O)C[C@@H]1OC[C@H](C(C)C)N1S(=O)(=O)c1ccc(C)cc1	.	.	.	44.2*	-18.0	.
C[C@H]1CN([C@@H](C)CO)C(=O)Cc2cc(NS(=O)(=O)c3ccc(F)cc3)ccc2O[C@@H]1CN(C)C(=O)Nc1ccc(C(F)(F)F)cc1	.	.	.	-16.8	5.4[16.7 µM]	.
CN(C)c1ncnc2sc(-c3ccccc3)cc12	-1.7	1.4	7.1	40.4*	18.0	1.1
Cc1ccc2nc(NC(=O)CSc3nc(=O)n(CCN(C)C)c4c3CCCC4)sc2c1	0.8	4.1	3.1	375.8*	-25.5	-3.0
Cc1ccc(S(=O)(=O)Oc2ccccc2-c2ccccc2)cc1	-1.0	.	.	.	60.4*	.
COc1cc2c(cc1OC)-c1cc(N3CCCc4ccccc43)nc(=O)n1CC2	1.5	5.5	1.2	32.4	.	-1.2
COc1ccc(NC(=O)N(C)C[C@H]2OCCCC[C@@H](C)Oc3ccc(NC(=O)NC(C)C)cc3C(=O)N([C@H](C)CO)C[C@H]2C)cc1	.	.	.	6.9	20.8[16.7 µM]	.
CC(C)Cn1c(Cc2ccccc2)n[nH]c1=S	-0.1	-1.4	-0.8	55.2*	.	0.5
O=C(c1ccccc1)N1CCSC1=S	0.8	-1.7	-0.7	.	-2.7	-1.4
COCC(=O)Nc1ccc2c(c1)OC[C@H](C)N(C(=O)Cc1cccnc1)C[C@H](C)[C@@H](OC)CN(C)C2=O	.	.	.	-3.0	.	.
COC(=O)C1CCCN1C(C(=O)NC1CCCCC1)c1ccc(Cl)cc1 (configuration not stated)	-0.4	-0.9	0.7	-4.0	65.6*	3.3
O=c1c(/C=N/O)c(Nc2ccccc2)nc2ccccn12	-0.9	1.8	57.1*	53.1	.	2.0
CO[C@H]1CN(C)C(=O)c2ccc(NC(=O)Nc3cccc(F)c3)cc2OC[C@@H](C)N(C(=O)C2CC2)C[C@H]1C	.	.	.	-20.6	.	.
CCNC(=O)[C@@H]1[C@@H](CO)[C@@H]2Cn3c(ccc(-c4cccc(F)c4)c3=O)[C@H]1N2C(C)=O	.	.	.	-2.6	.	.
CC(C)NC(=O)N(C)C[C@@H]1Oc2ncc(C#CC3CC3)cc2C(=O)N([C@H](C)CO)C[C@H]1C	.	.	.	10.7	14.3[16.7 µM]	.
COCC(=O)N(C)C[C@@H]1Oc2cc(-c3cccnc3)ccc2S(=O)(=O)N([C@@H](C)CO)C[C@@H]1C	.	.	.	17.3	-2.1[16.7 µM]	.

From PubChem BioAssay
